According to PubChem BioAssay AID652287 (Sanford-Burnham Center for Chemical Genomics, 2013):
Where “and” joins values, the source holds several entries; their conditions need not be identical. Equal entries are not always repeated. Calls of active or inactive are those of the source.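 How the source made its calls: active means compounds with IC50 of 20 µM or lower; inactive means the rest.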

Target: Fatty acid synthase (Homo sapiens) (UniProt P49327)
Experiment: inhibition of FAS-TE enzyme activity – biochemical, endpoint fluorescence, OMFH substrate, round 2, powder samples, SAR follow-up (AID 652287)
Settings: recombinant FAS-TE, OMFH fluorogenic substrate
Procedure, shortened: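 Read-out basis: Fluorescence of released enzymatic product, across compound doses | System: FAS-TE enzyme | Amount: 0.9 µM FAS-TE enzyme, final | Times: Enzyme reaction 60 min at room temperature | Doses: Dose-response series, 5.5% DMSO final | Detection: Fluorescence endpoint, Ex 480 nm, Em 540 nm | Reagent: OMFH fluorogenic substrate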

Fatty acid synthase (Homo sapiens), sequence (P49327 whole entry, looked up): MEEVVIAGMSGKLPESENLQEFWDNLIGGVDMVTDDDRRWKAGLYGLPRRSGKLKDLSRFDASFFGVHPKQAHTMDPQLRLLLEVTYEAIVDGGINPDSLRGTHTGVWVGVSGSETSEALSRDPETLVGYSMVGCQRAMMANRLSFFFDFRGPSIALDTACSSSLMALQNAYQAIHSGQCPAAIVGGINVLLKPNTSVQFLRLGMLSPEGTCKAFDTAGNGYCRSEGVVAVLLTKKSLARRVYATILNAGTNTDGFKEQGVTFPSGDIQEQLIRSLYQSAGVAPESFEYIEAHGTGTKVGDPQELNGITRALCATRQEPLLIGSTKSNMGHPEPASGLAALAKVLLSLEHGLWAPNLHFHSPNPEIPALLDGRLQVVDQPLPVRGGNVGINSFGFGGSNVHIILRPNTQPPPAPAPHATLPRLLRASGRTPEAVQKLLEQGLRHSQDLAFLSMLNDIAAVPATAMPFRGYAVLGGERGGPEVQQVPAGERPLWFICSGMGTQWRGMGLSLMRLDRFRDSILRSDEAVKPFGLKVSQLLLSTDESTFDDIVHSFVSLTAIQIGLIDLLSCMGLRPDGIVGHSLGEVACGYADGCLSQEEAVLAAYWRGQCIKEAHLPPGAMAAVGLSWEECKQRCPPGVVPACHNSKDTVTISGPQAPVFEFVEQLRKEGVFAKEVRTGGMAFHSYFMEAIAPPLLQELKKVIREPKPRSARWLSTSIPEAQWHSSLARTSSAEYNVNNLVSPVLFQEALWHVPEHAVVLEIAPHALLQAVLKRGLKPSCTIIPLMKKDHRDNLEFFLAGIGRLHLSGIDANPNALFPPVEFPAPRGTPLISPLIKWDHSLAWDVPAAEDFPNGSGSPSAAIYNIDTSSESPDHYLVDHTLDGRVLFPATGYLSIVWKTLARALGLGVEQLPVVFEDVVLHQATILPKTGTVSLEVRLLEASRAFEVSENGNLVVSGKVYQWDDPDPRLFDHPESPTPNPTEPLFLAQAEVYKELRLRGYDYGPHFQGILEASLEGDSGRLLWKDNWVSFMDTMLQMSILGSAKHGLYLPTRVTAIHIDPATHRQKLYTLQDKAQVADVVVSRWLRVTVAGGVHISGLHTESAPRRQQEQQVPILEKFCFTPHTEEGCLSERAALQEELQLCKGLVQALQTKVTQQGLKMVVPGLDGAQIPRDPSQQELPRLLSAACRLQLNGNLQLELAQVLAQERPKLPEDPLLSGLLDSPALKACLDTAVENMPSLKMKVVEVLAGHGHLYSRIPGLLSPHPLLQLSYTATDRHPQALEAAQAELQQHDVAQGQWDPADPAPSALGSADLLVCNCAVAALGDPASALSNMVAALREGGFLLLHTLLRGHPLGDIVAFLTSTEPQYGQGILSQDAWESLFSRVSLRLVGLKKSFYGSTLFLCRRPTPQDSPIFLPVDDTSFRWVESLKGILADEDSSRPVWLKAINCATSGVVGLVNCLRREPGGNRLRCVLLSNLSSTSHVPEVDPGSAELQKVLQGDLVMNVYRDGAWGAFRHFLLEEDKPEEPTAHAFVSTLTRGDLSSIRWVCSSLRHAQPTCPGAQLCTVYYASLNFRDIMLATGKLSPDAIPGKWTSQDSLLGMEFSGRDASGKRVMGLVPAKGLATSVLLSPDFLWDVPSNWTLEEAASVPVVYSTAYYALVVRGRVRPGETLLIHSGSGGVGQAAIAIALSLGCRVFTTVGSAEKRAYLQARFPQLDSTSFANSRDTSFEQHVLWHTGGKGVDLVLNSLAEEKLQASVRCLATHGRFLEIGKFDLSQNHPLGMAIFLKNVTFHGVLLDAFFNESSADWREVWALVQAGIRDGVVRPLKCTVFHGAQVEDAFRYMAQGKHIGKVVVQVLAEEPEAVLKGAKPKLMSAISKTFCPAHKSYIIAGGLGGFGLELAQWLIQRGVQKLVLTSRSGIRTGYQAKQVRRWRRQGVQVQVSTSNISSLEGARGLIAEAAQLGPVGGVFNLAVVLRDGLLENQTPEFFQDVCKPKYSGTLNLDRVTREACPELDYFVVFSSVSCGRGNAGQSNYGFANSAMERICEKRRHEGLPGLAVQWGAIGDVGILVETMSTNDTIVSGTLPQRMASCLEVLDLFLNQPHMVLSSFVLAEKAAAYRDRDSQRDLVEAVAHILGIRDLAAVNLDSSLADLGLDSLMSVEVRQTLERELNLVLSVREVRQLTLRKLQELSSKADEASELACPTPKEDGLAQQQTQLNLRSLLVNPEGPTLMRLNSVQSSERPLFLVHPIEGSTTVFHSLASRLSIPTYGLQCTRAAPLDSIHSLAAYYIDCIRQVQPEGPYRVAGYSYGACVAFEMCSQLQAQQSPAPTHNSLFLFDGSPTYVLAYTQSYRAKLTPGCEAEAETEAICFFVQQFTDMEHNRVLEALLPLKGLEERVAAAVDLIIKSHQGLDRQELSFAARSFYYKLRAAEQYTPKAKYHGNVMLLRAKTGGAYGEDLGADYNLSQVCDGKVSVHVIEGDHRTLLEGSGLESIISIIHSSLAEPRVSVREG

| IC50 | SMILES |
| --- | --- |
| 257 nM | CCC(CC)C(=O)Nc1nc(-c2ccc(S(=O)(=O)N3CCCC3)cc2)cs1 |
| 328 nM | CCC(CC)C(=O)Nc1nc(-c2ccc(S(=O)(=O)N(CC)CC)cc2)cs1 |
| 1640 nM | CC(C)CC(=O)Nc1nc(-c2ccc(S(=O)(=O)N3CCCC3)cc2)cs1 |
| 409 nM | CCC(C)C(=O)Nc1nc(-c2ccc(S(=O)(=O)N3CCC(C)CC3)cc2)cs1 (stereo not drawn) |
| 846 nM | CCCCCCC(=O)Nc1nc(-c2ccc(S(=O)(=O)N3CCCC3)cc2)cs1 |
| 141 nM | CCCCCC(=O)Nc1nc(-c2ccc(S(=O)(=O)N3CCCC3)cc2)cs1 |
| 4470 nM | CCCCCCC(=O)Nc1nc(-c2ccc(S(=O)(=O)N3CCC(C)CC3)cc2)cs1 |
| 1390 nM | CCCCCCC(=O)Nc1nc(-c2ccc(S(=O)(=O)N(CC)CC)cc2)cs1 |
| 686 nM | Cn1c(SCC(=O)Nc2ncc(C(F)(F)F)cc2Cl)nnc1-c1ccc(Cl)cc1 |
| 204 nM | CCCCC(=O)Nc1nc(-c2ccc(S(=O)(=O)N3CCOCC3)cc2)cs1 |
| 107 nM | CCCCCCCCCCC[C@H](C[C@@H]1OC(=O)[C@H]1CCCCCC)OC(=O)[C@@H](NC=O)C(C)C |
| inactive | CC(C)CC(=O)Nc1nc(-c2ccc(S(=O)(=O)N3CCC(C)CC3)cc2)cs1 |
| 145 nM | CCC(C)C(=O)Nc1nc(-c2ccc(S(=O)(=O)N3CCCC3)cc2)cs1 (stereo not drawn) |
| 1830 nM | CCC(CC)C(=O)Nc1nc(-c2ccc(S(=O)(=O)N3CCC(C)CC3)cc2)cs1 |
| 382 nM | CCCCC(=O)Nc1nc(-c2ccc(S(=O)(=O)N3CCCCC3C)cc2)cs1 (stereo not drawn) |
| 196 nM | CCCCCC(=O)Nc1nc(-c2ccc(S(=O)(=O)N(CC)CC)cc2)cs1 |
| 580 nM | CCCCCC(=O)Nc1nc(-c2ccc(S(=O)(=O)N3CCCCC3C)cc2)cs1 (stereo not drawn) |
| 343 nM | CN(Cc1ccc(C(C)(C)C)cc1)C(=O)Cc1ccc(S(=O)(=O)N2CCOCC2)s1 |
| 511 nM | CC1CCN(S(=O)(=O)c2ccc(-c3csc(NC(=O)C(C)C)n3)cc2)CC1 |
| 745 nM | CCCCCC(=O)Nc1nc(-c2ccc(S(=O)(=O)N3CCC(C)CC3)cc2)cs1 |
| 4320 nM | CCCCCCC(=O)Nc1nc(-c2ccc(S(=O)(=O)N3CCCCC3C)cc2)cs1 (stereo not drawn) |
| 285 nM | CCC(C)C(=O)Nc1nc(-c2ccc(S(=O)(=O)N3CCCCC3C)cc2)cs1 (stereo not drawn) |
| 1130 nM and 154 nM | CCC(C)C(=O)Nc1nc(-c2ccc(S(=O)(=O)N(CC)CC)cc2)cs1 (stereo not drawn) |
